Source: PubChem BioAssay (several laboratories)
Shown is part of a subset that was picked to be rich in hits.
HSF1 activator: increases HSF-1 driven luciferase reporter signal; NIH3T3-HGL HSF-1 luciferase reporter, MG132, 8 h; 100% = twice DMSO control signal; activation, % at 9 µM; 1.7% of 300,000 active; AID 504408;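 active = mean replicate activation of at least 50% with a set share of replicates each reaching 50%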
Hsp70 act: switches on Hsp70 transcription; HeLa Hsp70 promoter luciferase reporter, luminescence; scaled: vehicle 0, proteasome-inhibitor control 100%; activation, % at 10 µM; 0.04% of 200,000 active; AID 1203;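 active = activation above the mean across all tested compounds plus 3 SD, cutoff set per campaign, cut at about 5.5% in these data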
HSF1 inh: HSF1 inhibition | activity change, negative = inhibition, % at 7.5 µM (by protocol) | 0.77% of 300,000 active | NIH3T3-HGL HSE-luciferase, MG132-induced, luminescence 8 h; hits give low values | AID 2098;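 active = more than half of replicate wells show activity change below -50%, luminescence cut by over half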;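 also: luciferase reports HSF-1 transcriptional activity via heat shock element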
Lmaj promast: Leishmania major promastigote growth inhibition | inhibition, % at 10 µM | 9% of 200,000 active | Leishmania major promastigotes, resazurin fluorescence viability; in the data active = inhibition above about 50%;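 also: promastigotes grown with compound for 44 hours at 28 °C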
T cruzi inh: T. cruzi replication inhibition | 1.4% of 300,000 active | inhibition, % (test concentration not listed) | AID 1885 | T. cruzi beta-gal in NIH3T3, luminescence, 90 h;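 active = mean inhibition across valid replicates above about 55%, limit read from the data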;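 also: signal also drops with host cell toxicity which is not excluded here; higher percent means less beta-gal luminescence so fewer parasites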
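compound dosing = single 50 nL compound addition per well in DMSO | material = NIH/3T3 host cells with β-galactosidase reporter T. cruzi | input = 5,000 host fibroblasts per well | timing = ≥90 h infection period, 3 h prior cell attachment | read-out basis = percent inhibition of parasite-derived β-gal signal | detection = GalScreen β-gal luminescence, detergent lysis, 60 min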
A number is an active result; – = inactive; · = no result shown.

SMILES	HSF1 activator	Hsp70 act	HSF1 inh	Lmaj promast	T cruzi inh
Cc1ccc(S(=O)(=O)N(CC2CO2)c2cc(Cl)ccc2Cl)cc1 (configuration not stated)	–	·	–	·	–
COc1cc(/C=N/NC(=O)c2ccc(Cl)cc2)ccc1OCC(=O)N1CC(C)OC(C)C1 (configuration not stated)	56	–	–	–	–
C/C(=N\NC(=O)Cn1cc([N+](=O)[O-])cn1)c1ccco1	–	·	–	·	–
CCOC(=O)c1cc(C(=O)c2cc(F)ccc2O)coc1=N	–	–	–	–	–
O=C(Nc1ncc(Cc2ccc(SC(F)F)cc2)s1)c1ccccc1	–	–	–	–	–
COc1cc(S(=O)(=O)N(Cc2ccco2)C2CCCC2)ccc1-n1cnnn1	–	–	–	71	–
O=C(COc1ccc(S(=O)(=O)NC2CCCCC2)cc1Cl)NCc1ccc2c(c1)OCO2	–	–	–	73.2	–
CN(C)S(=O)(=O)c1cccc(NC(=O)NCCCl)c1	–	·	–	·	–
O=C(O)CCCCNCc1ccccc1	–	–	–	–	–
COc1ccc(CN(Cc2cccnc2)S(=O)(=O)c2ccc(-n3cnnn3)c(C)c2)cc1OC	–	–	–	87	78
O=c1oc(-c2cccs2)nc2sc3c(c12)CCCC3	63	–	–	–	–
CCOc1ccc(S(=O)(=O)N/N=C(\C)C2CCCCC2)cc1	–	–	–	55	–
Cc1cc(C=O)c(C)n1-c1cc(C(F)(F)F)ccc1N1CCOCC1	–	–	–	93.7	–
Cc1ccc(S(=O)(=O)N(C)CC(=O)Nc2nnc(CC(C)C)s2)cc1	–	·	–	·	–
O=C(OCCCOC(=O)c1ccc(Br)o1)c1ccc(Br)o1	–	·	–	·	–
COc1ccc(NC(=O)CSc2nc3c(c(-c4cccs4)c2C#N)CN(C)CC3)cc1OC	–	–	–	–	–
COC(=O)c1sc(NC(=O)CSc2nc3cccnc3n2C)nc1C	–	·	–	·	–
CCOC(=O)C1(CCCc2ccccc2)CCN(Cc2ccn[nH]2)CC1	–	–	–	–	–
O=[N+]([O-])c1cc(Cl)ccc1Oc1ccc(-c2nnco2)cc1	–	–	–	–	–
CNS(=O)(=O)c1cc(NC(=O)CCNC(=O)c2ccco2)ccc1C	–	·	–	·	–
CCNc1nc(NC(C)C)nc(SCCOc2ccc(C)cc2)n1	–	–	–	–	–
CCOC(=O)N1CCC(N2Cc3cccc(C(=O)N4CCN(c5cccc(Cl)c5)CC4)c3C2=O)CC1	–	–	–	–	–
CC(C)c1cc(C(=O)NNC(=S)NCc2ccco2)c(O)c(C(C)C)c1	–	–	–	–	–
CCCN1CCN(CCCNC(=O)c2ccc3c(Cl)c4c(nc3c2)CCCC4)CC1	159.6	·	–	·	–
N#Cc1ccc(Cn2c(-c3ccc(F)cc3)noc2=O)cc1	–	·	–	·	–
SMILES	HSF1 activator	Hsp70 act	HSF1 inh	Lmaj promast	T cruzi inh
COC(=O)c1ccc(-n2c(C)cc(C(=O)COC(=O)CC3Sc4ccccc4NC3=O)c2C)cc1 (configuration not stated)	–	–	–	65.3	–
CCNC(=O)NC(=O)C(C)OC(=O)[C@H](C)NS(=O)(=O)c1c(C)c(C)cc(C)c1C (some centres not stated)	–	·	–	·	–
Cc1cc(C(=O)NNS(=O)(=O)c2ccc(F)cc2)nn1C(C)(C)C	–	·	-71	·	–
O=[N+]([O-])c1ccc(/C=N/N2CCCCC2)cc1	–	·	–	·	–
Cc1c(C)n(Cc2ccccc2)c2ncnc(N)c12	–	–	–	–	–
CC1CCN(CCc2nc3cc(NS(=O)(=O)c4ccc(F)cc4)ccc3n2C)CC1	–	–	–	99	–
CC(Cc1ccco1)NC(=O)c1ccc(C(F)(F)F)cc1 (configuration not stated)	66.0	·	–	·	–
N=C1C(c2nc3ccccc3s2)=C(O)CN1C1CCCCC1	54	–	–	–	–
Clc1ccc(NCc2cccnc2)c(Cl)c1	–	·	–	·	–
CCOC(=O)N/N=C(/C)c1ccc([N+](=O)[O-])o1	–	–	–	96	57
COc1cccc(C(=O)NC(=S)N2CCN(c3ccc(C(F)(F)F)cc3[N+](=O)[O-])CC2)c1	–	–	–	51	–
COc1ccc(C(=O)CSc2nnc(CN3CCCC3)n2-c2ccc(F)cc2)c(OC)c1	–	–	–	80.2	–
COc1cc2c(cc1OC)C(C)N(S(=O)(=O)c1ccc(C)cc1)CC2 (configuration not stated)	60	·	–	·	–
COc1ccc2ccccc2c1CNC(C)CCc1ccccc1 (configuration not stated)	–	·	–	·	56
CCOc1ccc(S(=O)(=O)NCCCN2CCOCC2)cc1	–	–	–	92.0	–
O=C1C2CCCCC2C(=O)N1Cc1ccccc1 (configuration not stated)	68	–	–	–	–
CC(C)NC(=O)c1sc2nc3c(c(-c4cccs4)c2c1N)CN(C)CC3	–	–	–	–	56.5
NS(=O)(=O)c1ccc(NC(=O)COC(=O)c2cnc(Cl)c(Cl)c2)cc1	–	·	–	·	–
O=C(NC(Cc1ccccc1)C(=O)O)c1ccc(S(=O)(=O)N2CCCCC2)cc1 (configuration not stated)	–	–	–	55.4	–
C/C(=N\Nc1nc(C)cc(-c2ccccc2)n1)c1cccc(N)c1	–	·	–	·	–
O=S(=O)(c1ccc(-c2ccccc2)cc1)N1CCOCC1	–	–	–	–	–
CCOC(=O)c1c(C)c(C(=O)Nc2ccc3c(c2)OCO3)c(C)n1C	71	–	–	–	–
CCOC(=O)c1cn[nH]c1NC(=S)Nc1ccc(OC)cc1	–	·	-54	·	–
Cc1c(C(=O)Nc2nnc(SCc3ccccc3Cl)s2)cccc1[N+](=O)[O-]	–	–	–	74	–
CN(C)c1ccc(N=Cc2nc(-c3ccccc3)oc2OC(=O)c2cccc(Cl)c2)cc1	–	–	–	–	–
O=c1[nH][nH]c(-c2ccccc2O)c1C(C[N+](=O)[O-])c1ccc(Br)cc1 (configuration not stated)	–	–	–	100.4	–
CC(C)(C)C(O)C(Cc1ccccc1Cl)n1cncn1 (configuration not stated)	–	·	–	·	–
